Data as given in the RNAGym collection of RNA variant scans (doi:10.1002/anie.201605470).

B1: Osa-1-4 twister ribozyme (parent)
chain: CCGCCUAACACUGCCAAUGCCGGUCCCAAGCCCGGAUAAAAGUGGAGGGGGCGG

Variants of: B1
Test: self-cleavage, relative activity (ratio to wild type); higher = more cleavage; co-transcriptional
Summary of the method: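 The 48 positions downstream of the cleavage site in a 54-nucleotide Oryza sativa twister ribozyme template were synthesised at 97 % wild-type base and 1 % of each other base. The template was transcribed in vitro at 37 °C for 2 h, with self-cleavage allowed during transcription. Reads with or without upstream sequence after deep sequencing marked cleavage status, and relative activity is fraction cleaved normalised to wild type.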

Variant | self-cleavage
A41C C52U | 1.03
A41C C52A | 0.94
A41C C52G | 1.04
A41C G49U | 0.12
A41C G49C | 0.08
A41C G49A | 0.11
A41G G23U | 0.06
A41G G23A | 0.12
A41G G23C | 0.07
A41C G44A | 0.81
A41C G44C | 0.97
A41C G44U | 0.9
A41C G13U | 0.04
A41C G13C | 0.02
A41C G13A | 0.08
A41G C9A | 0.08
A41G C9U | 0.11
A41G C9G | 0.22
A41G G47C | 0.07
A41G G47U | 0.08
A41G G47A | 0.1
A41G C26U | 0.17
A41G C26A | 0.05
A41G C26G | 0.09

Variant | self-cleavage
A41G C14G | 0.14
A41G C14U | 0.24
A41G C14A | 0.07
A41G G49C | 0.06
A41G G49U | 0.07
A41G G49A | 0.08
A41C C33G | 0.09
A41C C33A | 0.13
A41C C33U | 0.7
A41G G34A | 0.41
A41G G34U | 0.18
A41G G34C | 0.16
A41C C32A | 0.08
A41C C32G | 0.11
A41C C32U | 0.09
A41C G53C | 0.08
A41C G53U | 0.28
A41C G53A | 0.73
A41C U37G | 1.02
A41C U37C | 1
A41C U37A | 0.92
A41G | 0.84
A41C U12G | 0.8
A41C U12C | 0.55

Variant | self-cleavage
A41C U12A | 0.97
A41G G44C | 0.39
A41G G44A | 0.14
A41G G44U | 0.31
A41C U24G | 0.03
A41C U24C | 0.1
A41C U24A | 0.13
A41G A8C | 0.09
A41G A8G | 0.19
A41G A8U | 0.1
A41G G19U | 0.09
A41G G19C | 0.08
A41G G19A | 0.17
A41C G45C | 0.06
A41C G45U | 0.11
A41C G45A | 0.13
A41G G42U | 0.44
A41G G42C | 0.37
A41G G42A | 0.72
A41C U43G | 0.12
A41C U43A | 0.45
A41C U43C | 0.22
A41C G35U | 0.76
A41C G35C | 0.63

Variant | self-cleavage
A41C G35A | 0.81
A41C G42U | 0.11
A41C G42C | 0.12
A41C G42A | 0.19
A41G G13C | 0.03
A41G G13A | 0.06
A41G G13U | 0.04
A41G C21G | 0.13
A41G C21A | 0.22
A41G C21U | 0.75
A41G G35A | 0.57
A41G G35U | 0.51
A41G G35C | 0.15
A41G C11U | 0.34
A41G C11A | 0.12
A41G C11G | 0.18
A41G G22C | 0.05
A41G G22U | 0.27
A41G G22A | 0.48
A41G C20G | 0.12
A41G C20A | 0.85
A41G C20U | 0.85
A41C G48U | 0.07
A41C G48C | 0.1

Variant | self-cleavage
A41C G48A | 0.08
A41G C52U | 0.88
A41G C52G | 0.84
A41G C52A | 0.84
A41G G45A | 0.09
A41G G45U | 0.09
A41G G45C | 0.05
A41G G48U | 0.05
A41G G48C | 0.08
A41G G48A | 0.08
A41C G34C | 0.32
A41C G34U | 0.73
A41C G34A | 0.76
A41C G22C | 0.05
A41C G22A | 0.8
A41C G22U | 0.49
A41C G51A | 0.28
A41C G51C | 0.07
A41C G51U | 0.16
A41C G47A | 0.17
A41C G47U | 0.2
A41C G47C | 0.09
A41C G50C | 0.93
A41C G50A | 0.37

Variant | self-cleavage
A41C G50U | 1
A41C G30U | 0.04
A41C G30C | 0.05
A41C G30A | 0.05
A41G G50A | 0.34
A41C G54C | 0.85
A41C G54U | 0.89
A41C G54A | 0.92
A41C G19U | 0.15
A41C G19C | 0.14
A41C G19A | 0.74
A41G A7C | 0.05
A41G A7U | 0.08
A41G A7G | 0.14
A41G C31G | 0.11
A41G C31A | 0.04
A41G C31U | 0.17
A41G A46C | 0.06
A41G A46G | 0.07
A41G A46U | 0.08
A41G C27A | 0.09
A41G C27U | 0.09
A41G C27G | 0.04
A41G G30A | 0.05

Variant | self-cleavage
A41G G30U | 0.05
A41G G30C | 0.05
A41C G23C | 0.06
A41C G23U | 0.06
A41C G23A | 0.29
A41C C31G | 0.09
A41C C31U | 0.8
A41C C31A | 0.04
A41G C25G | 0.06
A41G C25A | 0.07
A41G C25U | 0.16
A41G C33G | 0.1
A41G C33A | 0.07
A41G C33U | 0.12
A41G C32G | 0.13
A41G C32A | 0.06
A41G C32U | 0.08
A41C U18A | 0.92
A41C U18C | 0.8
A41C U18G | 0.85
A41G C15G | 0.28
A41G C15U | 0.22
A41G C15A | 0.18
